Measured values published in ChEMBL document CHEMBL3627671, “Novel derivatives of nitro-substituted salicylic acids: Synthesis, antimicrobial activity and cytotoxicity” (Bioorg Med Chem, 2015).
In brackets after ≈: the same amount, converted by molar mass.

Tests used:
[1] = test system: Mycobacterium tuberculosis; experiment: Antimycobacterial activity against Mycobacterium tuberculosis H37Rv 331/88 after 14 days; assay type: functional; details: H37Rv 331/88, 336 h
[2] = test system: Mycobacterium tuberculosis; experiment: Antimycobacterial activity against Mycobacterium tuberculosis H37Rv 331/88 after 21 days; assay type: functional; details: H37Rv 331/88, 504 h
Mycobacterium avium [3] = experiment: Antimycobacterial activity against Mycobacterium avium 330/80 after 14 days; assay type: functional; details: 330/80, 336 h
Mycobacterium avium [4] = experiment: Antimycobacterial activity against Mycobacterium avium 330/80 after 21 days; assay type: functional; details: 330/80, 504 h
Mycobacterium kansasii [5] = experiment: Antimycobacterial activity against Mycobacterium kansasii 235/80 after 7 days; assay type: functional; details: 235/80, 168 h
Method in brief: (§1)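 Šula's semisynthetic medium micromethod at 37 °C, read after 7, 14 and 21 days. The 1.0 McFarland suspension was diluted 10^-4. MIC determined. 6509/96 is a clinical isolate.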

Mycobacterium kansasii [6] = experiment: Antimycobacterial activity against Mycobacterium kansasii 235/80 after 14 days; assay type: functional; details: 235/80, 336 h; method in brief: as §1
Mycobacterium kansasii [7] = experiment: Antimycobacterial activity against Mycobacterium kansasii 235/80 after 21 days; assay type: functional; details: 235/80, 504 h; method in brief: as §1
Mycobacterium kansasii [8] = experiment: Antimycobacterial activity against Mycobacterium kansasii 6509/96 after 7 days; assay type: functional; details: 6509/96, 168 h; method in brief: as §1
Mycobacterium kansasii [9] = experiment: Antimycobacterial activity against Mycobacterium kansasii 6509/96 after 14 days; assay type: functional; details: 6509/96, 336 h; method in brief: as §1
Mycobacterium kansasii [10] = experiment: Antimycobacterial activity against Mycobacterium kansasii 6509/96 after 21 days; assay type: functional; details: 6509/96, 504 h; method in brief: as §1
Staphylococcus aureus [11] = experiment: Antibacterial activity against Staphylococcus aureus CCM 4516/08 after 24 hrs by microdilution broth method; assay type: functional; details: CCM 4516/08, 24 h
Staphylococcus aureus [12] = experiment: Antibacterial activity against Staphylococcus aureus CCM 4516/08 after 48 hrs by microdilution broth method; assay type: functional; details: CCM 4516/08, 48 h
Staphylococcus aureus [13] = experiment: Antibacterial activity against methicillin-resistant Staphylococcus aureus H 5996/08 after 24 hrs by microdilution broth method; assay type: functional; details: H 5996/08, 24 h
Staphylococcus aureus [14] = experiment: Antibacterial activity against methicillin-resistant Staphylococcus aureus H 5996/08 after 48 hrs by microdilution broth method; assay type: functional; details: H 5996/08, 48 h
[15] = test system: Staphylococcus epidermidis; experiment: Antibacterial activity against Staphylococcus epidermidis H 6966/08 after 24 hrs by microdilution broth method; assay type: functional; details: H 6966/08, 24 h
Method in brief: (§2)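 Mueller-Hinton broth microdilution (modified M07-A07), pH 7.4 (±0.2). Compounds dissolved in DMSO, tested at final 500 to 0.49 µmol/L. Inoculum in sterile water matched to 0.5 McFarland. Incubated in the dark, humid atmosphere, 35 °C, read at 24 and 48 h visually and at 540 nm. MIC taken as ≥95% growth reduction (IC95) versus control.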

[16] = test system: Staphylococcus epidermidis; experiment: Antibacterial activity against Staphylococcus epidermidis H 6966/08 after 48 hrs by microdilution broth method; assay type: functional; details: H 6966/08, 48 h; method in brief: as §2
Enterococcus sp. [17] = experiment: Antibacterial activity against Enterococcus sp. J 14365/08 after 24 hrs by microdilution broth method; assay type: functional; details: J 14365/08, 24 h; method in brief: as §2
Enterococcus sp. [18] = experiment: Antibacterial activity against Enterococcus sp. J 14365/08 after 48 hrs by microdilution broth method; assay type: functional; details: J 14365/08, 48 h; method in brief: as §2
Escherichia coli [19] = experiment: Antibacterial activity against Escherichia coli CCM4517 after 24 hrs by microdilution broth method; assay type: functional; details: CCM4517, 24 h; method in brief: as §2
Escherichia coli [20] = experiment: Antibacterial activity against Escherichia coli CCM4517 after 48 hrs by microdilution broth method; assay type: functional; details: CCM4517, 48 h; method in brief: as §2
Klebsiella pneumoniae [21] = experiment: Antibacterial activity against Klebsiella pneumoniae D 11750/08 after 24 hrs by microdilution broth method; assay type: functional; details: D 11750/08, 24 h; method in brief: as §2
Klebsiella pneumoniae [22] = experiment: Antibacterial activity against Klebsiella pneumoniae D 11750/08 after 48 hrs by microdilution broth method; assay type: functional; details: D 11750/08, 48 h; method in brief: as §2
Klebsiella pneumoniae [23] = experiment: Antibacterial activity against ESBL-positive Klebsiella pneumoniae J 14368/08 after 24 hrs by microdilution broth method; assay type: functional; details: J 14368/08, 24 h; method in brief: as §2
Klebsiella pneumoniae [24] = experiment: Antibacterial activity against ESBL-positive Klebsiella pneumoniae J 14368/08 after 48 hrs by microdilution broth method; assay type: functional; details: J 14368/08, 48 h; method in brief: as §2
Pseudomonas aeruginosa [25] = experiment: Antibacterial activity against Pseudomonas aeruginosa CCM 1961 after 24 hrs by microdilution broth method; assay type: functional; details: CCM 1961, 24 h; method in brief: as §2
Pseudomonas aeruginosa [26] = experiment: Antibacterial activity against Pseudomonas aeruginosa CCM 1961 after 48 hrs by microdilution broth method; assay type: functional; details: CCM 1961, 48 h; method in brief: as §2
Candida albicans [27] = experiment: Antifungal activity against Candida albicans ATCC 44859 after 24 hrs by microdilution broth method; assay type: functional; details: ATCC 44859, 24 h
Method in brief: (§3)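 CLSI M27-A3 broth microdilution in RPMI 1640 with glutamine, buffered to pH 7.0 with MOPS; DMSO diluent. Yeast inoculum 5 × 10^3 ± 0.2 CFU/mL. Moulds grown on Sabouraud agar 3–10 days before spore harvest, final inoculum 0.5-5 × 10^4 CFU/mL, checked in a Bürker chamber. Incubated dark, humid, 35 °C, read at 24 and 48 h visually and at 540 nm. MIC taken as ≥80% (yeasts) or ≥50% (filamentous) growth reduction versus control.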

Candida albicans [28] = experiment: Antifungal activity against Candida albicans ATCC 44859 after 48 hrs by microdilution broth method; assay type: functional; details: ATCC 44859, 48 h; method in brief: as §3
Candida tropicalis [29] = experiment: Antifungal activity against Candida tropicalis 156 after 24 hrs by microdilution broth method; assay type: functional; details: Candida tropicalis, 156, 24 h; method in brief: as §3
Candida tropicalis [30] = experiment: Antifungal activity against Candida tropicalis 156 after 48 hrs by microdilution broth method; assay type: functional; details: Candida tropicalis, 156, 48 h; method in brief: as §3
Pichia kudriavzevii [31] = experiment: Antifungal activity against Candida krusei E28 after 24 hrs by microdilution broth method; assay type: functional; details: E28, 24 h; method in brief: as §3
Pichia kudriavzevii [32] = experiment: Antifungal activity against Candida krusei E28 after 48 hrs by microdilution broth method; assay type: functional; details: E28, 48 h; method in brief: as §3
Nakaseomyces glabratus [33] = experiment: Antifungal activity against Candida glabrata 20/I after 24 hrs by microdilution broth method; assay type: functional; method in brief: as §3
Nakaseomyces glabratus [34] = experiment: Antifungal activity against Candida glabrata 20/I after 48 hrs by microdilution broth method; assay type: functional; method in brief: as §3
Trichosporon asahii [35] = experiment: Antifungal activity against Trichosporon asahii 1188 after 24 hrs by microdilution broth method; assay type: functional; details: Trichosporon asahii, 1188, 24 h; method in brief: as §3
Trichosporon asahii [36] = experiment: Antifungal activity against Trichosporon asahii 1188 after 48 hrs by microdilution broth method; assay type: functional; details: Trichosporon asahii, 1188, 48 h; method in brief: as §3
Aspergillus fumigatus [37] = experiment: Antifungal activity against Aspergillus fumigatus 231 after 24 hrs by microdilution broth method; assay type: functional; details: Aspergillus fumigatus, 231, 24 h; method in brief: as §3
Aspergillus fumigatus [38] = experiment: Antifungal activity against Aspergillus fumigatus 231 after 48 hrs by microdilution broth method; assay type: functional; details: Aspergillus fumigatus, 231, 48 h; method in brief: as §3
Lichtheimia corymbifera [39] = experiment: Antifungal activity against Absidia corymbifera 272 after 24 hrs by microdilution broth method; assay type: functional; details: Lichtheimia corymbifera, 272, 24 h; method in brief: as §3
Lichtheimia corymbifera [40] = experiment: Antifungal activity against Absidia corymbifera 272 after 48 hrs by microdilution broth method; assay type: functional; details: Lichtheimia corymbifera, 272, 48 h; method in brief: as §3
[41] = test system: Trichophyton mentagrophytes; experiment: Antifungal activity against Trichophyton mentagrophytes 445 after 24 hrs by microdilution broth method; assay type: functional; details: Trichophyton mentagrophytes, 445, 24 h
[42] = test system: Trichophyton mentagrophytes; experiment: Antifungal activity against Trichophyton mentagrophytes 445 after 48 hrs by microdilution broth method; assay type: functional; details: Trichophyton mentagrophytes, 445, 48 h
HepG2 = experiment: Cytotoxicity against human HepG2 cells after 24 hrs […]; assay type: cell-based; details: HepG2, 24 h
[43] = Selectivity index, ratio of CI50 for human HepG2 cells to MIC100 for Mycobacterium tuberculosis H37Rv 331/88

Question: With `O=C(Nc1ccc(C(F)(F)F)cc1)c1ccc([N+](=O)[O-])cc1O` as the compound, how does the MIC [1] read?
Answer: 2 µM (≈ 0.652 µg/mL)

Question: What about the MIC [2] of the same compound?
Answer: 4 µM (≈ 1.3 µg/mL)

Question: What about the MIC (Mycobacterium avium [3]) of the same compound?
Answer: 32 µM (≈ 10.4 µg/mL)

Question: And the MIC (Mycobacterium avium [4])?
Answer: 32 µM (≈ 10.4 µg/mL)

Question: And the MIC (Mycobacterium kansasii [5])?
Answer: 2 µM (≈ 0.652 µg/mL)

Question: What about the MIC (Mycobacterium kansasii [6]) of the same compound?
Answer: 4 µM (≈ 1.3 µg/mL)

Question: And the MIC (Mycobacterium kansasii [7])?
Answer: 8 µM (≈ 2.61 µg/mL)

Question: And the MIC (Mycobacterium kansasii [8])?
Answer: 4 µM (≈ 1.3 µg/mL)

Question: What about the MIC (Mycobacterium kansasii [9]) of the same compound?
Answer: 8 µM (≈ 2.61 µg/mL)

Question: And the MIC (Mycobacterium kansasii [10])?
Answer: 8 µM (≈ 2.61 µg/mL)

Question: What about the MIC (Staphylococcus aureus [11]) of the same compound?
Answer: 7.81 µM (≈ 2.55 µg/mL)

Question: What about the MIC (Staphylococcus aureus [12]) of the same compound?
Answer: 7.81 µM (≈ 2.55 µg/mL)

Question: What about the MIC (Staphylococcus aureus [13]) of the same compound?
Answer: 1.95 µM (≈ 0.636 µg/mL)

Question: And the MIC (Staphylococcus aureus [14])?
Answer: 1.95 µM (≈ 0.636 µg/mL)

Question: And the MIC [15]?
Answer: 1.95 µM (≈ 0.636 µg/mL)

Question: And the MIC [16]?
Answer: 7.81 µM (≈ 2.55 µg/mL)

Question: And the MIC (Enterococcus sp. [17])?
Answer: 250 µM (≈ 81.6 µg/mL)

Question: What about the MIC (Enterococcus sp. [18]) of the same compound?
Answer: 250 µM (≈ 81.6 µg/mL)

Question: And the MIC (Escherichia coli [19])?
Answer: 500 µM (≈ 163 µg/mL)

Question: And the MIC (Escherichia coli [20])?
Answer: 500 µM (≈ 163 µg/mL)

Question: What about the MIC (Klebsiella pneumoniae [21]) of the same compound?
Answer: 500 µM (≈ 163 µg/mL)

Question: And the MIC (Klebsiella pneumoniae [22])?
Answer: 500 µM (≈ 163 µg/mL)

Question: And the MIC (Klebsiella pneumoniae [23])?
Answer: 500 µM (≈ 163 µg/mL)

Question: What about the MIC (Klebsiella pneumoniae [24]) of the same compound?
Answer: 500 µM (≈ 163 µg/mL)

Question: And the MIC (Pseudomonas aeruginosa [25])?
Answer: > 500 µM

Question: And the MIC (Pseudomonas aeruginosa [26])?
Answer: > 500 µM

Question: What about the MIC (Candida albicans [27]) of the same compound?
Answer: 250 µM (≈ 81.6 µg/mL)

Question: What about the MIC (Candida albicans [28]) of the same compound?
Answer: 250 µM (≈ 81.6 µg/mL)

Question: What about the MIC (Candida tropicalis [29]) of the same compound?
Answer: 250 µM (≈ 81.6 µg/mL)

Question: What about the MIC (Candida tropicalis [30]) of the same compound?
Answer: 250 µM (≈ 81.6 µg/mL)

Question: What about the MIC (Pichia kudriavzevii [31]) of the same compound?
Answer: 62.5 µM (≈ 20.4 µg/mL)

Question: What about the MIC (Pichia kudriavzevii [32]) of the same compound?
Answer: 125 µM (≈ 40.8 µg/mL)

Question: And the MIC (Nakaseomyces glabratus [33])?
Answer: 125 µM (≈ 40.8 µg/mL)

Question: What about the MIC (Nakaseomyces glabratus [34]) of the same compound?
Answer: 250 µM (≈ 81.6 µg/mL)

Question: What about the MIC (Trichosporon asahii [35]) of the same compound?
Answer: 31.2 µM (≈ 10.2 µg/mL)

Question: What about the MIC (Trichosporon asahii [36]) of the same compound?
Answer: 31.2 µM (≈ 10.2 µg/mL)

Question: And the MIC (Aspergillus fumigatus [37])?
Answer: 31.2 µM (≈ 10.2 µg/mL)

Question: What about the MIC (Aspergillus fumigatus [38]) of the same compound?
Answer: 31.2 µM (≈ 10.2 µg/mL)

Question: And the MIC (Lichtheimia corymbifera [39])?
Answer: 31.2 µM (≈ 10.2 µg/mL)

Question: What about the MIC (Lichtheimia corymbifera [40]) of the same compound?
Answer: 62.5 µM (≈ 20.4 µg/mL)

Question: What about the MIC [41] of the same compound?
Answer: 62.5 µM (≈ 20.4 µg/mL)

Question: What about the MIC [42] of the same compound?
Answer: 125 µM (≈ 40.8 µg/mL)

Question: What about the IC50 (HepG2) of the same compound?
Answer: 1200 nM

Question: What about the “Selectivity Index” value [43] of the same compound?
Answer: 0.3
